In ChEMBL document CHEMBL1146090, “Similarity based virtual screening: a tool for targeted library design” (J Med Chem, 2006) one finds viability, cytotoxicity and inhibition data, which are given here for 8 compounds.

Each structure is given as a SMILES string.

Series [1] is described as follows: Viability of HL cells at 50 uM. The series is classed as cell-based. As to conditions: human, read-out: Activity. In outline:
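Viable HL cells counted through intracellular LDH after 3 days exposure to 50 μM agent. Medium removed, cells washed twice and lysed, then LDH measured with the same kit. Percentage derived against LDH from unexposed cultures. Mean of four replicates, single experiment.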

For the next series, the system named is HL. The series is described as follows: Cytotoxicity against HL cells at 50 uM. In kind it is functional.
Series [2] has as its system Chlamydia pneumoniae. Kind of series: Antibacterial activity against Chlamydia pneumoniae in HL cells at 1 uM. The series is classed as functional. An outline of the steps:
(§1)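 HL host cells (RPMI 1640, 10% FBS, 2 mM L-glutamine, 37 °C, 5% CO2) seeded 5×10^4/well; after 24 h, confluent monolayers inoculated by centrifugation (550 × g, 60 min) with C. pneumoniae Kajaani 7 EBs, 4×10^5 IFU/mL. Agent added in antibiotic-free medium plus 0.5 μg/mL cycloheximide; 72 h, 37 °C. Methanol-fixed; europium-labelled genus-specific antibody, time-resolved fluorometry. Two experiments on different days, six replicates each, averaged.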

Series [3] has as its system Chlamydia pneumoniae. Kind of series: Antibacterial activity against Chlamydia pneumoniae in HL cells at 70 uM. In kind it is functional. In outline: as §1
In series [4] the test system is Chlamydia pneumoniae. The series is described as follows: Antibacterial activity against Chlamydia pneumoniae in HL cells at 5 uM. In kind it is functional. In outline:
as §1

Series [5] relates to Chlamydia pneumoniae. The series is described as follows: Antibacterial activity against Chlamydia pneumoniae in HL cells at 50 uM. The series is classed as functional. In outline: as §1

Take `c1ccc(-c2cc3ncnc(NCc4ccc5c(c4)OCO5)c3s2)cc1`: the viability at 50 µM in series [1] came to 98.2%. The compound further returned a cytotoxicity in the series on HL of 0.4%. The compound further registered an inhibition at 1 µM in the series with Chlamydia pneumoniae [2] of 2.1%. The inhibition at 70 µM in the series on Chlamydia pneumoniae [3] came out at 71.2%. The same compound showed an inhibition at 5 µM in the series on Chlamydia pneumoniae [4] of 58.8%. Moreover, in the series on Chlamydia pneumoniae [5], 50 µM produced 68.6% inhibition.
As for `N=C(NOC(=O)Nc1cccc(Cl)c1)c1ccc2nonc2c1`, in series [1], the viability at 50 µM is 99.3%. This compound came in with a cytotoxicity with HL of 1.1%. In the series on Chlamydia pneumoniae [2], this compound showed an inhibition at 1 µM of 0%. This compound also yielded an inhibition at 70 µM with Chlamydia pneumoniae [3] of 99.3%. This compound also returned an inhibition at 5 µM with Chlamydia pneumoniae [4] of 6.8%. For the same compound, testing at 50 µM in the series with Chlamydia pneumoniae [5] gave an inhibition of 85.5%.
For `O=C(Nc1cccc(-c2nc3ccccc3[nH]2)c1)c1ccccc1`, the viability at 50 µM in series [1] was 95.5%. The cytotoxicity with HL is 1.2%. The same compound registered an inhibition at 1 µM in the series with Chlamydia pneumoniae [2] of 14.6%. For the same compound, the inhibition at 70 µM with Chlamydia pneumoniae [3] amounted to 69.1%. Besides, at 5 µM the inhibition with Chlamydia pneumoniae [4] was 19.7%. This compound also gave an inhibition at 50 µM in the series with Chlamydia pneumoniae [5] of 69.6%.
With `Nc1nc(Nc2ccccc2)nc(Nc2ccccc2)n1`, the viability at 50 µM in series [1] turned out to be 83.4%. In the series with HL, this compound registered a cytotoxicity of 3.7%. Also, 1 µM produced 0% inhibition with Chlamydia pneumoniae [2]. The compound also gave an inhibition at 70 µM in the series with Chlamydia pneumoniae [3] of 100%. The inhibition at 5 µM with Chlamydia pneumoniae [4] came to 0%. Besides, at 50 µM the inhibition with Chlamydia pneumoniae [5] was 72.8%.
For the compound `Nc1nc(Nc2ccc(Cl)cc2)nc(-c2cc(Cl)ccc2O)n1`, the viability at 50 µM in series [1] was determined as 95%. The cytotoxicity with HL worked out at 1.4%. Testing at 1 µM in the series with Chlamydia pneumoniae [2] gave an inhibition of 0%. For the same compound, testing at 70 µM in the series with Chlamydia pneumoniae [3] gave an inhibition of 83.9%. Moreover, 5 µM produced 76% inhibition in the series on Chlamydia pneumoniae [4]. The same compound came in with an inhibition at 50 µM with Chlamydia pneumoniae [5] of 79.8%.
Regarding `O=C(Nc1cccc(-c2nc3ccccc3[nH]2)c1)c1cccs1`, the viability at 50 µM in series [1] came to 98%. In the series with HL, this compound registered a cytotoxicity of 1.2%. The same compound came in with an inhibition at 1 µM in the series with Chlamydia pneumoniae [2] of 39.5%. Besides, testing at 70 µM in the series on Chlamydia pneumoniae [3] gave an inhibition of 92.6%. In the series on Chlamydia pneumoniae [4], this compound registered an inhibition at 5 µM of 41.2%. The compound further showed an inhibition at 50 µM in the series on Chlamydia pneumoniae [5] of 90.5%.
For `O=C(Nc1ccc2c(c1)OCCO2)c1cccc(COc2cc(Cl)ccc2Cl)c1`, the viability at 50 µM in series [1] worked out at 86.2%. The cytotoxicity in the series on HL is recorded as 2.3%. The inhibition at 1 µM in the series on Chlamydia pneumoniae [2] is 0%. The compound further came in with an inhibition at 70 µM in the series on Chlamydia pneumoniae [3] of 93.6%. The compound further registered an inhibition at 5 µM in the series on Chlamydia pneumoniae [4] of 15.3%. The inhibition at 50 µM with Chlamydia pneumoniae [5] was determined as 81.8%.
Consider `N=C(NOC(=O)Nc1ccccc1)c1ccc2nonc2c1`, for which the viability at 50 µM in series [1] is 100%. The compound further had a cytotoxicity with HL of 0%. Further, in the series with Chlamydia pneumoniae [2], the inhibition at 1 µM amounted to 0%. In addition, in the series on Chlamydia pneumoniae [3], the inhibition at 70 µM turned out to be 72.5%. Besides, the inhibition at 5 µM in the series with Chlamydia pneumoniae [4] was 0.2%. For the same compound, 50 µM produced 56.1% inhibition in the series on Chlamydia pneumoniae [5].
